This passage reports outcome results from PubChem BioAssay AID488947 (Sanford-Burnham Center for Chemical Genomics, 2010).

Structures are written as SMILES. Active and inactive are the calls of the source.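 Rule for the calls: active = compounds letting at most 1% of the green fluorescent tagged protein gather at the cell membrane; inactive = the rest.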

This assay deals with G-protein coupled receptor 55 (Homo sapiens) (UniProt Q9Y2T6). The experiment in a line: inhibition of agonist-driven PKCbII translocation via GPR55 – imaging, HEK293, PKCbII-GFP, SAR follow-up (AID 488947). The following applies: HEK293 GPR55 + PKCbetaII-GFP, membrane recruitment imaging. The gist of the method: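 Assay system: transfected HEK293 with GPR55 and PKCβII-GFP / Buffer or medium: serum-free MEM / Also added: 10 µM AM251 / Dosing: 4 doses, 10–100 µM / Times: 15 min compound, then 30 min AM251 / Detection: fluorescence imaging of GFP after 1% PFA fixation, scored by eye / Replicates: duplicate wells per dose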
G-protein coupled receptor 55 (Homo sapiens), sequence (Q9Y2T6 whole entry, looked up): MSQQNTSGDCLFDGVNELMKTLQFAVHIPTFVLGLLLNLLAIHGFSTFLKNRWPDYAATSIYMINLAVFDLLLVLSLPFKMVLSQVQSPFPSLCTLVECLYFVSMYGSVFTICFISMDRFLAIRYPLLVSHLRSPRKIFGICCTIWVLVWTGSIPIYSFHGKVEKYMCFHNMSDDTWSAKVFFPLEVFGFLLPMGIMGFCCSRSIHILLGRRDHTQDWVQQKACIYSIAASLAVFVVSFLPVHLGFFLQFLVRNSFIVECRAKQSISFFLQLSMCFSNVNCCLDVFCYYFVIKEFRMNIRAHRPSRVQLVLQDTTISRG

For the compound `Cc1ccc(C2(C(=O)N3CCC(n4nc(-c5ccccc5)oc4=O)CC3)CC2)cc1`, the result was active.
`Cc1nc(N2CCN(C(=O)c3ccco3)CC2)c2c3c(sc2n1)CCCC3`: the outcome is “active; +”.
Turning to `Cc1cc(C)c2nc(-c3ccccn3)cc(C(=O)Nc3ccc(S(=O)(=O)Nc4onc(C)c4C)cc3)c2c1`, the result was active.
